Source: PMC3171643 (ACS combinatorial science, 2011)
pKd: −log10 of the molar value.

Assays:
[1] = target: GST-Cn (catalytic domain of human Cn) (Homo sapiens, UniProt Q08209); type: binding; details: Cn 5 μM, TMR-labeled peptide 100 nM
Method in brief: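 Human Cn catalytic domain as a GST fusion, expressed in E. coli BL21 and glutathione-Sepharose purified. Single-bead-released TAMRA-labeled cyclic peptide (100 nM) was incubated with 5 μM GST-Cn for 2 h at room temperature in 20 mM HEPES pH 7.4, 150 mM NaCl, 2 mM magnesium acetate, 0.1% BSA. Anisotropy was read at ex 545/em 585 nm and expressed as % increase over the peptide without Cn.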

Cn = details: cited from earlier work
[2] = target: Calcineurin (Homo sapiens) (UniProt Q08209); details: cited from earlier work

CN(C)c1ccc2c(-c3ccccc3C(=O)[O-])c3ccc(N(C)C)cc3[o+]c2c1 [free TMR, tetramethylrhodamine]
percentage of FA increase (relative to the control without Cn) [1]: less than 20%

MAPGHPVIVITGPHEE
pKd (Cn; VIVIT peptide binding to Cn): 6.30 | fold higher affinity for Cn than the native sequence (Cn): 50 fold

VIVIT peptide
pKd [2]: 6.30
